Data on 12 compounds can be found in paper PMC4955361 (Bioorganic & medicinal chemistry letters, 2016).

In data set [1] the target is T1, M1 (Homo sapiens, UniProt P11229).
T1 sequence (P11229 1-460): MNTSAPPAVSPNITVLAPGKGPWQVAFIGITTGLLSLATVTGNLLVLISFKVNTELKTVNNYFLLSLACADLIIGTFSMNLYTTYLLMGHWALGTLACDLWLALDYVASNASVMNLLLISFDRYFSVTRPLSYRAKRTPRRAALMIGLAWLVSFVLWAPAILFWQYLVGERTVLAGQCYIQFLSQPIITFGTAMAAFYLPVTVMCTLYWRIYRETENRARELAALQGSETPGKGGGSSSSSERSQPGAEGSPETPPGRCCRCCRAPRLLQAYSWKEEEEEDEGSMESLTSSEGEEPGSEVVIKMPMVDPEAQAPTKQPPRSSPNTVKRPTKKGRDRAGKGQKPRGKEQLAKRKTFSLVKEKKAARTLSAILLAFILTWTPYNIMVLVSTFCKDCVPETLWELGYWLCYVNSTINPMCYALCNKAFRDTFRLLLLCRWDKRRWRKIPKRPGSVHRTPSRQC
As to the kind of experiment: Muscarinic receptor subtype selectivity, M1. It is filed as cell-based. Conditions: for selectivity versus M1: data not shown; for potency at M1 relative to M4: antagonist.

Data set [2] addresses T2, M5 (Homo sapiens, UniProt P08912).
T2 sequence (P08912 1-532): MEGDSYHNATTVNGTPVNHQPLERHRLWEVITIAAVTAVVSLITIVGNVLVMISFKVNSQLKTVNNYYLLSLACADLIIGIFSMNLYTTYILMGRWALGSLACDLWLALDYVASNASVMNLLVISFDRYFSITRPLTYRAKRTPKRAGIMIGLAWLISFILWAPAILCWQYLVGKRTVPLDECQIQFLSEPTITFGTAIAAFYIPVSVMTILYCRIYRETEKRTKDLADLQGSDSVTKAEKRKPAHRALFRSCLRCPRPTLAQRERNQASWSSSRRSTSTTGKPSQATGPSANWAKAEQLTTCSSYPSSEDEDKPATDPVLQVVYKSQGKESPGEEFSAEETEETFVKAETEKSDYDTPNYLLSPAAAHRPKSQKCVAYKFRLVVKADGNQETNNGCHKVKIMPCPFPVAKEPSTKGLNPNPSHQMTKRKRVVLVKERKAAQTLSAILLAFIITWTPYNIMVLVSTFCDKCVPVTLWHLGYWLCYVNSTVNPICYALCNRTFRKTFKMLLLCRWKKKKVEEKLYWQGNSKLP
As to the kind of experiment: Muscarinic receptor subtype selectivity, M5. The class given is cell-based. Conditions: for selectivity versus M5: data not shown; for potency at M5 relative to M4: antagonist.

Data set [3] in a line: Intrinsic clearance in human hepatic microsomes. It is filed as in vitro ADME. Conditions: predicted hepatic clearance from in vitro intrinsic clearance.
The nature of data set [4]: Intrinsic clearance in rat hepatic microsomes. The class given is in vitro ADME. Conditions: predicted hepatic clearance from in vitro intrinsic clearance.
Data set [5] is described as follows: Metabolite identification. The class given is in vitro ADME. As to conditions: rat hepatic microsomes, NADPH-dependent.
The nature of data set [6]: Metabolite identification. It is filed as in vitro ADME. As to conditions: human hepatic microsomes, NADPH-dependent.
For another data set, the system named is rats. Conditions: by potentiation of receptor activation by endogenous acetylcholine; cited from earlier work.
A further data set has as its system rodent. As to conditions: cited from earlier work.
The next data set has as its target T3, human M4 (Homo sapiens, UniProt P08173).
T3 sequence (P08173 1-479): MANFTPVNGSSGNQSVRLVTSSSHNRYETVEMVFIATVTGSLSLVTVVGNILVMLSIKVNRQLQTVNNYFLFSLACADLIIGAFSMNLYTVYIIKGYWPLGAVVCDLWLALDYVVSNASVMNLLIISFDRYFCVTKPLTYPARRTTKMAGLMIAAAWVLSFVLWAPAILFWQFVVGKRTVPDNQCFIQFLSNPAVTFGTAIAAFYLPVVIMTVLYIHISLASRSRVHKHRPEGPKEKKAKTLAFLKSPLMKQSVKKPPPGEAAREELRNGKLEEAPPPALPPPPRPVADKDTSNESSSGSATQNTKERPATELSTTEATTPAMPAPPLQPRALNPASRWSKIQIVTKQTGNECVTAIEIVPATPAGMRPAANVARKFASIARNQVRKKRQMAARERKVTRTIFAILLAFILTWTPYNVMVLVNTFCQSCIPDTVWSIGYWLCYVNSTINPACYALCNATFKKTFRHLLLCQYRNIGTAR
It is filed as cell-based. Conditions: read-out: % ACh Max ± SEM. The method, boiled down:
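Functional Ca2+ mobilization read-out in CHO cells co-expressing human M4 and the chimeric G protein Gqi5. Test compound is applied with a fixed ~EC20 concentration of acetylcholine. PAM potency is reported as EC50/pEC50 and efficacy as % of the acetylcholine maximum. Values are means of at least three independent determinations.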

Data set [7] can be described thus: Rat brain:plasma distribution. It is filed as in vivo. Conditions: in words.
In data set [8] the target is T2, M5. As to the kind of experiment: Built-in HTS counterscreen, human M5. The class given is cell-based. Background: A counterscreen serves to expose hits that act by an unwanted route or on another target.
Data set [9] deals with T1, M1. As to the kind of experiment: Built-in HTS counterscreen, human M1. The class given is cell-based.
The next data set concerns CYP450. As to the kind of experiment: CYP450 inhibition profile. The class given is in vitro ADME. Conditions: in words.
The target of another data set is M3 (Homo sapiens, UniProt P20309). As to the kind of experiment: Muscarinic receptor subtype selectivity, M3. The class given is cell-based. Conditions: antagonist.
A further data set deals with T4, M2 (Homo sapiens, UniProt P08172).
T4 sequence (P08172 1-466): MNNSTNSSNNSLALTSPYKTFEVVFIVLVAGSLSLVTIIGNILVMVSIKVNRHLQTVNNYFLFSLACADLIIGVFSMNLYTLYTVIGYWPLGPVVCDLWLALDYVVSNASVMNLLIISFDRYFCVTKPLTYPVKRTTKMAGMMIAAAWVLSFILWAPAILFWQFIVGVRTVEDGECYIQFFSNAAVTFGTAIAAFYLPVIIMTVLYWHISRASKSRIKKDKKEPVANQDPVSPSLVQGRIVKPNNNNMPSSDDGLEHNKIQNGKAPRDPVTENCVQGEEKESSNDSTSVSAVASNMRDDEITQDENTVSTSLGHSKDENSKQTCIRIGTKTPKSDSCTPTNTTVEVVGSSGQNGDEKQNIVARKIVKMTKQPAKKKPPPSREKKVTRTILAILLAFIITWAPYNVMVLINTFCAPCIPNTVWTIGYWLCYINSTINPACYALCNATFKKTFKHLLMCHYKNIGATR
As to the kind of experiment: Muscarinic receptor subtype selectivity, M2. It is filed as cell-based. Conditions: antagonist.

Chain of M3 (P20309 whole entry): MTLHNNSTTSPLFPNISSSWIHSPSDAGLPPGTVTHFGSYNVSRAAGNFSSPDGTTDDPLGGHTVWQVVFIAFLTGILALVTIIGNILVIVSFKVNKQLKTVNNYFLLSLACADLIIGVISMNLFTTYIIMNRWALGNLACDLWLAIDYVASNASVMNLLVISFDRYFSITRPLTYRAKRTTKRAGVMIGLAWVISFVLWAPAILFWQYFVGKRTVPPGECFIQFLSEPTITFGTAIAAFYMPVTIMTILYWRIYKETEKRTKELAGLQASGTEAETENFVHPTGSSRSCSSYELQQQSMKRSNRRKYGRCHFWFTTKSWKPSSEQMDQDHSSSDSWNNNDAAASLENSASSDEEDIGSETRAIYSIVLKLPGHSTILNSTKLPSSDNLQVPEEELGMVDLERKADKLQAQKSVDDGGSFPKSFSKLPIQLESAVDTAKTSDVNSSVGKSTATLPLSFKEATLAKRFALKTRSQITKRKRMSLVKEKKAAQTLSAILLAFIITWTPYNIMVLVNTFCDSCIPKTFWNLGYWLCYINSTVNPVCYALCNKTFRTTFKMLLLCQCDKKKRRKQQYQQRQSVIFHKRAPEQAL

Turning to `Cc1sc2ncnc(N3CCC(C(=O)Nc4ccc(S(C)(=O)=O)cc4)CC3)c2c1C` [10e], at M1 [1], the “selectivity versus M1” value is recorded as “retaining selectivity”. For the same compound, the “selectivity versus M5” value on M5 [2] is on record as “retaining selectivity”.
For the compound `Cc1sc2ncnc(N3CCC(C(=O)Nc4ccc(F)cc4Cl)CC3)c2c1C` [10g], the “selectivity versus M1” value at M1 [1] was “retaining selectivity”. In addition, on M5 [2], the “selectivity versus M5” value is on record as “retaining selectivity”.
On to `Cc1sc2ncnc(N3CCC(C(=O)Nc4cc(Cl)ccc4Cl)CC3)c2c1C` [10h], for which, on M1 [1], the “selectivity versus M1” value is “retaining selectivity”. On M5 [2], the “selectivity versus M5” value is listed as “retaining selectivity”.
As to `Cc1sc2ncnc(N3CCC(C(=O)N4CCCC4)CC3)c2c1C` [11a], the “predicted CLhep, human” value in data set [3] is given as 16 mL/min/kg. Further, in [4], the “predicted CLhep, rat” value is 67 mL/min/kg.
For `Cc1sc2ncnc(N3CCC(C(=O)N4CC[C@H](F)C4)CC3)c2c1C` [11b], the “predicted CLhep, human” value in data set [3] is recorded as 14 mL/min/kg. The “predicted CLhep, rat” value in data set [4] is reported as 68 mL/min/kg.
Take `Cc1ccc(OC2CCN(c3ncnc4sc(C)c(C)c34)CC2)cn1` [14b]: the “major pathway of metabolism in rat” value in data set [5] was “hydroxylation of the 5,6-dimethyl moiety”. In addition, the “predicted CLhep, human” value in data set [3] is on record as 20 mL/min/kg. Also, the “predicted CLhep, rat” value in [4] is given as 68 mL/min/kg. In data set [6], the “major metabolic route in human” value was “heteroatom (likely the thiophene sulfur) oxidation”.
`Cc1ccc(OC2CCN(c3ncnc4ccc(F)cc34)CC2)cn1` [17b]: the “predicted CLhep, human” value in data set [3] was 12 mL/min/kg. Besides, the “predicted CLhep, rat” value in data set [4] is reported as 50 mL/min/kg.
With `COc1ccc(CNC(=O)c2sc3nc(C)cc(C)c3c2N)cc1` [VU0152100], the “antipsychotic-like activity in rats” value in the data set on rats is reported as “displayed antipsychotic-like activity”.
Consider `Cc1nnc2sc(C(=O)NCc3ccc(S(=O)(=O)C(F)(F)F)cc3)c(N)c2c1C` [VU0467154], for which the “in vivo efficacy in rodent antipsychotic and cognition models” value with rodent is listed as “robust in vivo efficacy”.
`Cc1sc2ncnc(N3CCC(C(=O)Nc4ccc(S(N)(=O)=O)cc4)CC3)c2c1C` [compound 5]: the Emax at human M4 was found to be 91 ± 4%. Also, the CNS penetration result in [7] is on record as “not CNS penetrant”. Also, the “activity on human M5” value on M5 [8] was “inactive”. Further, the “activity on human M1” value at M1 [9] is “inactive”.
Turning to `CCCN(c1ccc(C)nc1)C1CCN(c2ncnc3sc(C)c(C)c23)CC1` [compound 19], the CYP450 inhibition profile entry with CYP450 is recorded as “acceptable”. In addition, the “potency at M1 relative to M4” value at M1 [1] is “similarly potent”. Moreover, the “potency at M3 relative to M4” value on M3 is “similarly potent”. Besides, the “potency at M5 relative to M4” value on M5 [2] is “similarly potent”. Moreover, the “potency at M2 relative to M4” value at M2 is given as “similarly potent”.
`CCCCN(c1ccc(C)nc1)C1CCN(c2ncnc3sc(C)c(C)c23)CC1` [compound 20]: the CYP450 inhibition profile entry with CYP450 was “acceptable”. The “potency at M1 relative to M4” value at M1 [1] was “similarly potent”. Further, the “potency at M3 relative to M4” value at M3 is “similarly potent”. On M5 [2], the “potency at M5 relative to M4” value is “similarly potent”. At M2, the “potency at M2 relative to M4” value is “similarly potent”.
